Data from ChEMBL document CHEMBL1155028, “Synthesis and pharmacological investigation of novel 2-aminothiazole-privileged aporphines” (Bioorg Med Chem, 2008).

Key:
Format in all cases: cell-based
[1] = target: D(1A) dopamine receptor (Homo sapiens, UniProt P21728); test: Displacement of [3H]SCH-23390 from human dopamine D1 receptor expressed in HEK293 cells
[2] = target: T1, 5-hydroxytryptamine receptor 1A (Rattus norvegicus, UniProt P19327); test: Displacement of [3H]8-OH-DPAT from rat 5HT1A receptor expressed in CHO cells
T1 sequence (P19327 whole entry): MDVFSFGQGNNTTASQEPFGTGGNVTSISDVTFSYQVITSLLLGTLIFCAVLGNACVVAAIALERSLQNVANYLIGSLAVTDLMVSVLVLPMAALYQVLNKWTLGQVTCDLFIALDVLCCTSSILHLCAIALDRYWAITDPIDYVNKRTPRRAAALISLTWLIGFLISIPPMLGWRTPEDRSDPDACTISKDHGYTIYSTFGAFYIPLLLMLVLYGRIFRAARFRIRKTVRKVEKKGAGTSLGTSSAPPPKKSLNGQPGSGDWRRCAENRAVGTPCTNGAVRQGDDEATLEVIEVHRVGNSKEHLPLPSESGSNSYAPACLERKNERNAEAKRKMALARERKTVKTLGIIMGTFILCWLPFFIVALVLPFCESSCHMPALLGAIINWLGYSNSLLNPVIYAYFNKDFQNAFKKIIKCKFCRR

[3] = target: T2, 5-hydroxytryptamine receptor 1A (Rattus norvegicus) (UniProt P19327); test: Displacement of [3H]8-OH-DPAT from rat 5HT1A receptor expressed in CHO cells at 10 uM
T2 sequence (whole entry): T1 sequence (P19327 whole entry)
In short: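 Duplicate incubations ran 50 min at 30 °C in 50 mM Tris, 4 mM MgCl2, pH 7.4. Nonspecific binding was set with 10 µM WAY100635. Bound ligand was separated on GF/B filters, washed with cold Tris/EDTA buffer, and counted by liquid scintillation.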

[4] = target: D(2) dopamine receptor (Homo sapiens, UniProt P14416); test: Displacement of [3H]spiperone from human dopamine D2 receptor expressed in HEK293 cells
Sequence of D(2) dopamine receptor (P14416 whole entry): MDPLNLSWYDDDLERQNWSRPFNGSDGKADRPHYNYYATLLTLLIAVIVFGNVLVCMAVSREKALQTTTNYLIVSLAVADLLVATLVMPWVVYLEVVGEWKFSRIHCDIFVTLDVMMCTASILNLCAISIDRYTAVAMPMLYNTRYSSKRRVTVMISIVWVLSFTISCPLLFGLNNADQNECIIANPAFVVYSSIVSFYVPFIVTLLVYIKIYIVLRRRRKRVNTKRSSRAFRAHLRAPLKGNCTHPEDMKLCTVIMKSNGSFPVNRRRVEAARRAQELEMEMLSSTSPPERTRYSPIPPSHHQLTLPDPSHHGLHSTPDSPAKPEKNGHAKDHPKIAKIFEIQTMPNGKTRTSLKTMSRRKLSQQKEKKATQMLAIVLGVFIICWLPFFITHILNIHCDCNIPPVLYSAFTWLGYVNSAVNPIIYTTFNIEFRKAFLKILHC

Sequence of D(1A) dopamine receptor (P21728 whole entry): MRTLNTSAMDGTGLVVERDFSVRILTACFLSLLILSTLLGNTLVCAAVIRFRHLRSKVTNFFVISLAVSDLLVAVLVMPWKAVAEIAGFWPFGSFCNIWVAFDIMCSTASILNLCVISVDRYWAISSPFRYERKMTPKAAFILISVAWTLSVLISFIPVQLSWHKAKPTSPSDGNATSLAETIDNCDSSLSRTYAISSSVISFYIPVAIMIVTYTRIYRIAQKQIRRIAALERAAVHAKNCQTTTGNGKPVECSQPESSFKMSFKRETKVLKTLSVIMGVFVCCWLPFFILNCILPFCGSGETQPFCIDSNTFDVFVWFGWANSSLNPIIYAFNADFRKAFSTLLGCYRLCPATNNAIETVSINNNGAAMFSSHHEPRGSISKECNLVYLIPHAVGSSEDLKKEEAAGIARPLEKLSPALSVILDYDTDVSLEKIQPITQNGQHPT

| SMILES | Ki [1] | Ki [2] | Activity [3] | Ki [4] |
| --- | --- | --- | --- | --- |
| CN1CCc2cc(N)cc3c2[C@H]1Cc1cccc(N)c1-3 | 2920 nM | 2300 nM | 48.1% |  |
| CN1CCc2c3c(cc4nc(N)sc24)-c2c(ccc(O)c2O)C[C@H]31 | 2520 nM |  |  | 328 nM |
| NCCc1c[nH]c2ccc(O)cc12 |  |  | 100% |  |
| COc1cc2c3c(c1)-c1c(N)cccc1C[C@H]3N(C)CC2 | 78 nM | 640 nM | 94% |  |
| CCCCC(=O)Oc1cccc2c1-c1cc(OC)cc3c1[C@@H](C2)N(C)CC3 | 116 nM | 151 nM | 100% |  |
| COc1cc2c3c(c1)-c1c(ccc4sc(N)nc14)C[C@H]3N(C)CC2 |  |  | 48.1% |  |
